# Myeloid diff MLP: promotes myeloid progenitor differentiation; ER-HoxA9 myeloid progenitors, lysozyme-GFP differentiation, flow cytometry; 360,000 tested, 1% active; calls only at 10 µM;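 active = normalized GFP-positive differentiation at or above the plate's own cutoff, the solvent-only control mean plus 3 SD; inconclusive = no clear call, values can overlap the other calls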;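 also: cells exposed to compound for four days before flow analysis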
# SENP1 inh: blocks the human SENP1 SUMO protease catalytic domain; Q9P0U3; 360,000 tested, 0.21% active; inhibition, % at 10 µM; recombinant SENP1 catalytic domain, CyPet-SUMO1-YPet FRET cleavage; AID 624204;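 active = inhibition at least 30% at 10 µM, raw YFP signal under a set limit, fluorescence ratio 0.5 to 1.5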;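 also: 0% = enzyme with DMSO and 100% = no enzyme wells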
#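 Test system: recombinant human SENP1 catalytic domain, His6-tagged / Medium: pH 8 Tris buffer with EDTA, NaCl, BME, BSA, NP40, catalase / Also added: SUMO1 FRET substrate flanked by Cypet and Ypet, 25 nM / Times: 50 min reaction at room temperature / Signal: FRET, CFP and YFP emission / Control set: no-enzyme low control and enzyme-plus-DMSO high control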
# Cardio protect: myocardial damage modulation in H9c2 cells; H9c2 cardiomyocytes, H2O2 injury protection, ATPLite, 2 h; protection from H2O2 cell death, % at 20 µM; 360,000 tested, 0.63% active; AID 588492;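 active = compounds giving at least 50% protection of heart cells from peroxide-induced death in the single-dose screen, raw or plate-pattern-corrected value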;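 also: 0% = DMSO wells with peroxide and 100% = DMSO wells without peroxide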
# Pemphigus Ab inh: inhibitors of pemphigus antibody binding to human desmoglein-3; DSG3-coupled beads, scFv-anti-DSG3-GFP binding, flow cytometry; active compounds read low; binding (percent of control), % at 10 µM; 310,000 tested, 0.48% active;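 active = binding more than 3 SD below its plate's average and above zero; inconclusive = below that plate limit but binding exactly zero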;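 also: hits lower antibody fragment binding to DSG3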
# HNF4A DNA FP: change in binding of human HNF4 alpha to DNA | P41235 | HNF4a-FITC DNA binding, fluorescence polarization, 1 h | activity change, % at 10 µM | 360,000 tested, 0.3% active | AID 1224865; in the data active = activity change above about 30%, passing the limit was not always enough
# Target sequence (P41235 whole entry, looked up): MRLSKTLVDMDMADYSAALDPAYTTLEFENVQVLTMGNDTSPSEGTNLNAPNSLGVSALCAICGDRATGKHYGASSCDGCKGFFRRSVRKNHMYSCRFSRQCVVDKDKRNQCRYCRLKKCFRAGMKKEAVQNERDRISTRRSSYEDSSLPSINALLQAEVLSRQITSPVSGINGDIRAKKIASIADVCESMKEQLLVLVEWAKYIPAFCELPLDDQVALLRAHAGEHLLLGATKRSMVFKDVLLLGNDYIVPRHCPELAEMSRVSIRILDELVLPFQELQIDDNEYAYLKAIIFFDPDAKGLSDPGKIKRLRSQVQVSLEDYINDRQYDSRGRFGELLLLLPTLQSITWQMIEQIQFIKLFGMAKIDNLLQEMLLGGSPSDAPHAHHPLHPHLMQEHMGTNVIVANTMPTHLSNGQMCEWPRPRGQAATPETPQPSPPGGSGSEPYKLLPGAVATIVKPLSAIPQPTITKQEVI
# Granule exo inh: lytic granule exocytosis inhibition. TALL-104 LAMP-1 surface exposure, flow cytometry; cells stimulated with thapsigargin and PMA. inhibition, % at 10 µM. 360,000 tested, 0.66% active;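 active = inhibition above about 55%, limit read from the data; inconclusive = no clear call, values can overlap the other calls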
# Myeloid diff CP1: promotes myeloid progenitor differentiation. shares compounds with Myeloid diff MLP. calls only. ER-HoxA9 myeloid progenitors, GFP/Mac1 double-positive flow. 2,300 tested, 2% active;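 active = share of green or green-and-red cells above 9 and 9% in run 1 or 4 and 3% in run 2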
# GFP autofluor: compound fluorescence in myeloid differentiation counter-screen. fluorescence response, % (test concentration not listed). AID 651707. ER-HoxA9 myeloid progenitors, no estrogen, GFP autofluorescence flow cytometry; vehicle wells 0%, positive control 100%. shares compounds with Myeloid diff MLP. 2,300 tested, 7.4% active;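 active = over 5% cells positive for green fluorescent reporter, or over 2% positive for both it and APC stain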;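 also: range taken on the double positive population between DMSO and positive control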
# * = called active by the depositor; i = inactive; ? = inconclusive; nt = not tested or not shown; + = active, no number. Hits are enriched below; roughly 3% of the tested compounds scored in any of these assays.
SMILES,Myeloid diff MLP,SENP1 inh,Cardio protect,Pemphigus Ab inh,HNF4A DNA FP,Granule exo inh,Myeloid diff CP1,GFP autofluor
Cc1cc(SCC(=O)OC/C(O)=C(\C#N)c2nc3ccccc3[nH]2)c(C)cc1Br,i,-45,-15,105,12,-2,nt,nt
NC(=O)c1ccc2c(c1)S(=O)(=O)c1ccccc1C2=O,i,0,1,92,1,-2,nt,nt
O=C(CSc1nc(=O)n(CCCN2CCOCC2)c2c1CCCC2)Nc1ccc(F)cc1F,+,2,0,90,-3,6,i,0
O=C(COC(=O)c1ccccc1O)NCCc1c[nH]c2ccccc12,i,-2,-2,101,1,2,nt,nt
O=C(c1ccc2nccnc2c1)N1CCCC(N2CCN(c3ccc(F)cc3)CC2)C1 (centres undefined),i,-1,6,96,3,-1,nt,nt
OC1COC(c2ccccc2)OC1C1OC(c2ccccc2)OCC1O (centres undefined),i,0,2,100,18,-8,nt,nt
COC(=O)c1ccc(C)c(NC(=O)CCSc2ccccc2)c1,i,0,0,?,0,5,nt,nt
CCCN(C(=O)COC(=O)Cn1c(=O)oc2ccccc21)c1c(N)n(Cc2ccccc2)c(=O)[nH]c1=O,i,-1,-4,93,3,-5,nt,nt
COc1ccccc1CC1(C)NC(=O)N(CC(=O)N2CC(C)OC(C)C2)C1=O (centres undefined),i,1,-1,93,2,0,i,0
COc1ccc(NC(=O)c2ccc3nccnc3c2)cc1,i,0,-14,99,0,-2,i,0
CCn1c2ccccc2c2cc(NC(=O)COC(=O)c3cc(S(N)(=O)=O)c(Cl)cc3Cl)ccc21,i,4,6,84,-1,-1,nt,nt
CCOC(=O)CC(=O)CSc1nc(C)cc(-c2cccnc2)c1C#N,i,10,-6,104,4,0,i,0
O=C(NCCc1c[nH]c2ccccc12)OCCCCOC(=O)NCCc1c[nH]c2ccccc12,i,-1,13,103,3,10,nt,nt
CN(CCc1ccccc1)C(=O)c1ccc(NC(=O)Cc2ccc(NC(=O)C3CCN(S(=O)(=O)c4cccc([N+](=O)[O-])c4)CC3)cc2)cc1,i,2,-25,103,2,-1,nt,nt
COc1ccc(C2=Nc3ccccc3N(C(=O)c3ccc(C(F)(F)F)cc3)C2C(=O)Nc2c(C)cccc2C)cc1 (centres undefined),i,-1,nt,nt,5,-5,i,0
O=C(NC1CCCC1)c1cnc2n(c1=O)CCS2,i,1,1,113,2,-3,i,0
CC(=O)c1ccccc1OC(=O)c1ccco1,+,4,-1,102,-1,3,i,0
CCOC(=O)/C(C#N)=C/c1cc2ccc(C)cc2nc1Cl,?,2,6,101,-2,7,nt,nt
O=C(Cc1ccc(NC(=O)C2CCN(C(=O)C3CCC3)CC2)cc1)Nc1cccc(C(=O)N2CCCC2)c1,i,0,-2,96,1,-2,nt,nt
COc1ccc(Cc2nnc(SC(C)C(=O)Nc3ccc(C(N)=O)cc3)o2)cc1 (centres undefined),i,0,-5,101,4,0,nt,nt
CCS(=O)(=O)N1N=C(c2cccc(NS(C)(=O)=O)c2)CC1c1ccccc1 (centres undefined),+,-95,0,314,181,2,i,97*
COc1ccc(/C=C2\SC(=S)N(NS(=O)(=O)c3ccc(C)cc3)C2=O)c(OC)c1,i,-12,-2,111,-2,-1,i,0
COc1cccc(C(=O)NC(=S)Nc2ccccc2N2CCCCC2)c1,+,2,-5,105,4,2,i,1
COc1cccc(C(O)c2ncc(-c3ccccc3)[nH]2)c1 (centres undefined),i,-1,-3,nt,0,-5,nt,nt
COC(=O)c1ccc(NC(=O)COC(=O)c2cccc3c(=O)c(C)c(-c4ccccc4)oc23)cc1,i,0,25,84,-6,-1,nt,nt
SMILES,Myeloid diff MLP,SENP1 inh,Cardio protect,Pemphigus Ab inh,HNF4A DNA FP,Granule exo inh,Myeloid diff CP1,GFP autofluor
O=C(O)c1ccc(-n2cccc2/C=C2/NC(=O)N(c3cccc(Cl)c3)C2=O)cc1,+,-22,-10,88,-66,6,i,0
CC1CCC(NC(=O)CCCCn2c(=O)[nH]c3ccsc3c2=O)CC1 (centres undefined),?,3,2,nt,1,-6,nt,nt
CCCN(C(=O)CSc1nnnn1-c1ccccc1OC)C1CCS(=O)(=O)C1 (centres undefined),i,1,4,100,6,-10,nt,nt
O=C(CN(c1ccc(Cl)cc1)S(=O)(=O)c1ccc(Cl)c([N+](=O)[O-])c1)NCCc1ccccc1,i,4,-19,98,-5,0,nt,nt
COc1ccc(N(CC(=O)Nc2cc(C)on2)S(=O)(=O)c2ccc(Cl)cc2)cc1,i,0,0,120,0,-4,nt,nt
Cc1[nH]n(-c2ccccc2)c(=O)c1C(=O)c1cccc(F)c1,i,4,3,106,0,-3,i,0
COc1ccc(-c2csc(NC(=O)Cc3ccccc3)n2)cc1OC,i,2,4,102,1,-3,nt,nt
O=C1/C(=C\c2ccco2)SC(=S)N1Cc1ccccc1,i,4,-6,93,6,-2,i,1
Cc1cc(C)n2nc(C(=O)OCC(=O)Nc3ccc(C)c(F)c3)nc2n1,i,2,14,101,2,-3,i,0
N#Cc1c2nc3ccccc3nc2n2cc(NC(=O)c3ccc(F)cc3)ccc12,i,-29,34,68,-45,2,i,3
COc1ccccc1-c1cnc(C(O)c2c(C)cc(C)cc2C)[nH]1 (centres undefined),i,-1,-1,nt,2,-3,nt,nt
Cc1ccc(/C=N/Nc2nc3ccccc3s2)o1,i,-24,-24,102,-1,0,i,0
O=C(Cc1ccc(NC2=NC3CS(=O)(=O)CC3S2)cc1)NCc1ccccc1Cl (centres undefined),?,2,-6,103,-3,-4,nt,nt
Cc1cc(C(=O)OCC(=O)N(C)c2c(N)n(Cc3ccccc3)c(=O)[nH]c2=O)c(C)n1-c1ccccc1,i,2,3,nt,4,0,nt,nt
C(=C\c1ccccn1)/c1ccccn1,i,1,3,94,3,-1,i,0
